We go through twelve compounds from ChEMBL document CHEMBL5053482, “Rapid Optimization of the Metabolic Stability of a Human Immunodeficiency Virus Type-1 Capsid Inhibitor Using a Multistep Computational Workflow” (J Med Chem, 2021).

For series [1], the system named is Human immunodeficiency virus 1. Briefly: Antiviral activity against HIV1 NL4-3 Env-deficient pseudotype virus infected in human U87.CD4.CCR5.CXCR4 cells assessed by reduction in viral infection in early stage measured after 48 hrs by luciferase activity based single-round infection assay. The class given is functional, organism-based. To be noted: for pIC50: Human immunodeficiency virus 1, NL4-3, U87.CD4.CCR5.CXCR4, 48 h, read-out: IC50; for IC50: u87.cd4.ccr5.cxcr4.

Series [2] deals with Human immunodeficiency virus 1. The experiment in a line: Binding affinity to hexameric C-terminal His-tagged HIV1 NL4-3 capsid protein A14C/E45C/W184A/M185A mutant expressed in Escherichia coli BL21 codon plus (DE3)RIL assessed as association rate constant by SPR analysis. In short, it runs like this: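 Disulfide-stabilised CA hexamers, isolated by size exclusion after stepwise βME dialysis, amine-coupled at 100 μg/mL (10mM sodium acetate pH 5.0) to GLH chip; IgG b12 reference surface. 25 °C; running buffer PBS, 3% DMSO, 0.005% polysorbate 20, pH 7.4. One-shot kinetics of 1:4 serial dilutions from 5 or 2 μM, 100 μl/min, 1 min association, up to 5 min dissociation.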
(In general: Surface plasmon resonance follows binding to a sensor surface in real time, without labels.)

The nature of series [3]: Cytotoxicity against in human U87.CD4.CCR5.CXCR4 cells assessed as reduction in cell viability measured after 48 hrs by CCK8 assay. The class given is cell-based. The following applies: u87.cd4.ccr5.cxcr4, 48 h. In short, it runs like this: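 U87 cells stably expressing CD4/CCR5 or CD4/CXCR4 were grown in a humidified 5% CO2 atmosphere at 37°C and seeded at 1.2 × 10^4 cells/well 24 h before treatment. Cells were exposed to compound (1mM-0.3μM) or DMSO for 48 h at 37°C, then to CCK-8 for 4 h at 37°C, and absorbance was read at 450 nm. Controls were untreated cells and 0.1% SDS-treated cells.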

The nature of series [4]: Therapeutic index, ratio of CC50 for cytotoxicity against human 87.CD4.CCR5.CXCR4 cells to IC50 for antiviral activity against HIV1 NL4-3 virus in human 87.CD4.CCR5.CXCR4 cells. In kind it is toxicity, cell-based. The following applies: read-out: TI. In outline:
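U87.CD4.CCR5/CXCR4 cells were seeded 24 h ahead and incubated 48 h at 37°C. Antiviral arm: p24-normalised single-round luciferase pseudovirus (pNL4-3-Luc+R-E− backbone, BG505 Env), luminescence read after lysis. […] Index is CC50 divided by IC50.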

Series [5] in a line: Binding affinity to hexameric C-terminal His-tagged HIV1 NL4-3 capsid protein A14C/E45C/W184A/M185A mutant expressed in Escherichia coli BL21 codon plus (DE3)RIL assessed as dissociation constant by SPR analysis. On the set-up: species or system Human immunodeficiency virus 1. In outline: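 SPR at 25 °C using one-shot kinetics. Disulfide-stabilized CA hexamer was assembled by βME dialysis, isolated by SEC, and amine-coupled to a GLH chip at 100 μg/mL in 10 mM sodium acetate pH 5.0. An IgG b12 surface served as reference. Compound was injected as 1:4 serial dilutions from 5 or 2 μM in PBS with 3% DMSO and 0.005% polysorbate 20, pH 7.4, at 100 μl/min. Association was 1 min and dissociation up to 5 min.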

Series [6] can be described thus: Half life in human liver microsomes. In kind it is ADME, Microsome.
Series [7] deals with Human immunodeficiency virus 1. The experiment in a line: Binding affinity to C-terminal His-tagged HIV1 NL4-3 capsid protein K70A mutant expressed in Escherichia coli BL21 codon plus (DE3)RIL.
Series [8] deals with Human immunodeficiency virus 1. The experiment in a line: Binding affinity to C-terminal His-tagged HIV1 NL4-3 capsid protein N57A mutant expressed in Escherichia coli BL21 codon plus (DE3)RIL.
The subject of series [9] is Human immunodeficiency virus 1. Briefly: Binding affinity to C-terminal His-tagged HIV1 NL4-3 capsid protein M66A mutant expressed in Escherichia coli BL21 codon plus (DE3)RIL.

pIC50, pKd: −log10 of the molar value. The source made the active and inactive calls. The rule behind the calls is not given here.

With `Cc1[nH]c2ccccc2c1CC(=O)N[C@@H](Cc1ccccc1)C(=O)N(C)c1ccccc1`, the pIC50 (usually the IC50 on a negative log10 scale, so that one unit is a factor of ten) in series [1] is 7.10. For the same compound, the Ka in series [2] is 4.75 10^5/M/s. Moreover, the 50% cytotoxic concentration (CC50) (commonly the concentration giving 50% cytotoxicity) in [3] (read-out: CC50) was determined as 66.7 µM.

`CN(C(=O)[C@@H](Cc1ccccc1)NC(=O)Cc1n[nH]c2c(N)cccc12)c1ccc2[nH]ncc2c1`: the IC50 entry in series [1] was “Not Active”. The CC50 entry in series [3] was “Not Active”.

For the compound `CN(C(=O)[C@H](Cc1ccccc1)NC(=O)Cc1c[nH]c2c(N)cccc12)c1ccccc1`, the selectivity ratio in series [4] came to 1630. The negative logarithm of the Kd (pKd) (as a rule, the negative decadic logarithm of the Kd, by convention in mol/L) in [5] is 6.86. This compound came in with a t1/2 in series [6] of 15.4 min. Besides, the negative logarithm of the IC50 (pIC50) in series [1] is 7.21. For the same compound, in series [2], the Ka was 4.76 10^5/M/s. Besides, the 50% cytotoxic concentration (CC50) in [3] (read-out: CC50) was 101 µM.

Consider `CN(C(=O)[C@@H](Cc1ccccc1)NC(=O)Cc1c[nH]c2c(N)cccc12)c1ccccc1`, for which the IC50 result in [1] is reported as “Not Active”. In series [3], the CC50 entry is listed as “Not Active”.

`Cc1[nH]c2ccccc2c1CC(=O)N[C@H](Cc1ccccc1)C(=O)N(C)c1ccccc1`: the IC50 entry in series [1] is on record as “Not Active”. For the same compound, the cytotoxic concentration (CC50) entry in [3] is “Not Active”.

For `Cc1[nH]c2ccccc2c1CC(=O)N[C@H](Cc1ccccc1)C(=O)N(C)c1ccc2[nH]ncc2c1`, the IC50 entry in [1] is on record as “Not Active”. Besides, in series [3], the CC50 entry is given as “Not Active”.

On to `CN(C(=O)[C@H](Cc1ccccc1)NC(=O)Cc1n[nH]c2c(N)cccc12)c1ccc2[nH]ncc2c1`, for which, in series [4], the selectivity ratio came out at 365. For the same compound, the pKd in [5] is 6.47. The same compound returned a t1/2 in series [6] of 102 min. In series [1], the pIC50 is 6.55. In series [2], the Ka was 2.86 10^5/M/s. For the same compound, the 50% cytotoxic concentration (CC50) in [3] (read-out: CC50) was determined as 102 µM.

As for `Cc1[nH]c2ccccc2c1CC(=O)N[C@@H](Cc1ccccc1)C(=O)N(C)c1ccc2[nH]ncc2c1`, the selectivity ratio in [4] came out at 2280. In addition, in series [5], the pKd was 7.60. This compound also registered a t1/2 in [6] of 1 min. In addition, the negative-log IC50 (pIC50) in series [1] is 7.69. For the same compound, the Ka in series [2] was 4.37 10^5/M/s. Besides, in series [3] (read-out: CC50), the CC50 was determined as 46.9 µM.

Consider `CN(C(=O)C(Cc1ccccc1)NC(=O)Cc1c[nH]c2c(N)cccc12)c1ccccc1` (racemic), for which the outcome in series [7], in [8] and in series [9] was inactive. Also, the selectivity ratio in series [4] was found to be 859. Besides, the pKd in series [5] is 6.72. Moreover, in [1], the negative logarithm of the IC50 (pIC50) is 7.01. Besides, the Ka in series [2] was 5.62 10^5/M/s. In addition, the CC50 in [3] (read-out: CC50) turned out to be 83.5 µM.

As for `CN(C(=O)C(Cc1ccccc1)NC(=O)Cc1n[nH]c2c(N)cccc12)c1ccc2[nH]ncc2c1` (racemic), the result in [7], in series [8] and in series [9] was inactive. Further, in [4], the selectivity ratio amounted to 171. Moreover, in series [5], the pKd is 6.31. Moreover, the pIC50 in [1] was 5.62. For the same compound, the Ka in [2] was 2.2 10^5/M/s. Besides, the CC50 in series [3] (read-out: CC50) is 415 µM.

As for `Cc1[nH]c2ccccc2c1CC(=O)NC(Cc1ccccc1)C(=O)N(C)c1ccc2[nH]ncc2c1` (racemic), the result in series [7], in series [8] and in [9] was inactive. In addition, the selectivity ratio in series [4] is 2010. In addition, the pKd in series [5] is 7.36. The pIC50 in series [1] is 7.42. Further, the Ka in [2] was 2.75 10^5/M/s. In series [3] (read-out: CC50), the CC50 is 76.9 µM.

In the case of `Cc1[nH]c2ccccc2c1CC(=O)NC(Cc1ccccc1)C(=O)N(C)c1ccccc1` (racemic), the outcome in series [7], in series [8] and in series [9] was inactive. In addition, the pIC50 in series [1] is 7.26. Moreover, the Ka in [2] is 3.07 10^5/M/s. In series [3] (read-out: CC50), the CC50 was 36.8 µM.
